Experimental findings from ChEMBL document CHEMBL1154150, “Synthesis and anticonvulsant activity of some new bishydrazones derived from 3,4-dipropyloxythiophene” (Eur J Med Chem, 2009) are described below.

Data set [1] concerns Mus musculus. The experiment in a line: Anticonvulsant activity in CF1 mouse assessed as protection against subcutaneous metrazole-induced seizures at 300 mg/kg, ip after 4 hrs. The class given is functional, organism-based. On the set-up: dose 300 mg/kg.
In data set [2] the test system is Mus musculus. The data set can be described thus: Neurotoxicity in CF1 mouse at 300 mg/kg, ip after 0.5 hrs by rotarod test. In kind it is toxicity, organism-based. On the set-up: dose 300 mg/kg, route intraperitoneal. The settings on record: in vivo. An outline of the steps:
(§1)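 Rotorod neurotoxicity in male CF-1 mice (18–25 g) after i.p. compound in 0.5% methyl cellulose/water or PEG 200 at 30, 100 or 300 mg/kg; reported as number showing toxicity/number tested.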
(In the rotarod test animals must keep their balance on a rotating rod.)

Data set [3] deals with Mus musculus. The data set can be described thus: Neurotoxicity in CF1 mouse at 30 mg/kg, ip after 0.5 hrs by rotarod test. The settings on record: in vivo. The class given is toxicity, organism-based. Also noted: dose 30 mg/kg, route intraperitoneal. A digest of the protocol:
as §1

Data set [4] deals with Mus musculus. The data set can be described thus: Neurotoxicity in CF1 mouse at 30 mg/kg, ip after 4 hrs by rotarod test. In kind it is toxicity, organism-based. Also noted: dose 30 mg/kg, route intraperitoneal. The settings on record: in vivo. An outline of the steps: as §1
In data set [5] the test system is Mus musculus. The data set can be described thus: Anticonvulsant activity in CF1 mouse assessed as protection against maximal electroshock-induced seizures at 100 mg/kg, ip after 0.5 hrs. The class given is functional, organism-based. On the set-up: dose 100 mg/kg. An outline of the steps: (§2)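 Male CF-1 albino mice (18–25 g), dosed i.p. at 30, 100 or 300 mg/kg in 0.5% methyl cellulose/water or PEG 200 (0.01 ml/g); tested at intervals after dosing; protection = abolition of hind limb tonic extensor component of MES seizure; scored as protected/tested.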
For orientation: The maximal electroshock test induces tonic seizures with an electrical stimulus.

The test system of data set [6] is Mus musculus. The experiment in a line: Anticonvulsant activity in CF1 mouse assessed as protection against subcutaneous metrazole-induced seizures at 30 mg/kg, ip after 0.5 hrs. In kind it is functional, organism-based. Also noted: dose 30 mg/kg.
Data set [7] deals with Mus musculus. The data set can be described thus: Anticonvulsant activity in CF1 mouse assessed as protection against maximal electroshock-induced seizures at 30 mg/kg, ip after 0.5 hrs. On the set-up: dose 30 mg/kg. In kind it is functional, organism-based. A digest of the protocol: as §2
Data set [8] relates to Mus musculus. The experiment in a line: Neurotoxicity in CF1 mouse at 100 mg/kg, ip after 4 hrs by rotarod test. In kind it is toxicity, organism-based. Also noted: dose 100 mg/kg, route intraperitoneal. The settings on record: in vivo. An outline of the steps:
as §1

Data set [9] relates to Mus musculus. The experiment in a line: Anticonvulsant activity in CF1 mouse assessed as protection against maximal electroshock-induced seizures at 100 mg/kg, ip after 4 hrs. On the set-up: dose 100 mg/kg. The class given is functional, organism-based. An outline of the steps: as §2
The test system of data set [10] is Mus musculus. The experiment in a line: Neurotoxicity in CF1 mouse at 100 mg/kg, ip after 0.5 hrs by rotarod test. The class given is toxicity, organism-based. On the set-up: dose 100 mg/kg, route intraperitoneal. The settings on record: in vivo. A digest of the protocol:
as §1

The test system of data set [11] is Mus musculus. The data set can be described thus: Anticonvulsant activity in CF1 mouse assessed as protection against maximal electroshock-induced seizures at 30 mg/kg, ip after 4 hrs. In kind it is functional, organism-based. Also noted: dose 30 mg/kg. An outline of the steps: as §2
Data set [12] relates to Mus musculus. The data set can be described thus: Anticonvulsant activity in CF1 mouse assessed as protection against subcutaneous metrazole-induced seizures at 100 mg/kg, ip after 4 hrs. Also noted: dose 100 mg/kg. In kind it is functional, organism-based.
Data set [13] relates to Mus musculus. The data set can be described thus: Anticonvulsant activity in CF1 mouse assessed as protection against subcutaneous metrazole-induced seizures at 100 mg/kg, ip after 0.5 hrs. In kind it is functional, organism-based. Also noted: dose 100 mg/kg.
For data set [14], the system named is Mus musculus. The data set can be described thus: Anticonvulsant activity in CF1 mouse assessed as protection against maximal electroshock-induced seizures at 300 mg/kg, ip after 0.5 hrs. The class given is functional, organism-based. Also noted: dose 300 mg/kg. An outline of the steps: as §2
Data set [15] deals with Mus musculus. The experiment in a line: Neurotoxicity in CF1 mouse at 300 mg/kg, ip after 4 hrs by rotarod test. The settings on record: in vivo. On the set-up: dose 300 mg/kg, route intraperitoneal. In kind it is toxicity, organism-based. An outline of the steps:
as §1

Data set [16] has as its system Mus musculus. The data set can be described thus: Anticonvulsant activity in CF1 mouse assessed as protection against subcutaneous metrazole-induced seizures at 30 mg/kg, ip after 4 hrs. In kind it is functional, organism-based. On the set-up: dose 30 mg/kg.
The subject of data set [17] is Mus musculus. The data set can be described thus: Anticonvulsant activity in CF1 mouse assessed as protection against subcutaneous metrazole-induced seizures at 300 mg/kg, ip after 0.5 hrs. The class given is functional, organism-based. Also noted: dose 300 mg/kg.
The test system of data set [18] is Mus musculus. The data set can be described thus: Anticonvulsant activity in CF1 mouse assessed as protection against maximal electroshock-induced seizures at 300 mg/kg, ip after 4 hrs. The class given is functional, organism-based. On the set-up: dose 300 mg/kg. An outline of the steps:
as §2

Activity calls are given as the source filed them. No cut-off for these calls is given here.

Consider `CCCOc1c(C(=O)N/N=C(\C)c2ccccc2)sc(C(=O)N/N=C(\C)c2ccccc2)c1OCCC`, for which the result in the data set with Mus musculus [1], in the data set on Mus musculus [5], with Mus musculus [6], in the data set on Mus musculus [7], in the data set on Mus musculus [9] and in the data set with Mus musculus [11] was inactive. For the same compound, the outcome with Mus musculus [12], in the data set on Mus musculus [13], with Mus musculus [14], in the data set on Mus musculus [16] and in the data set with Mus musculus [17] was inactive. For the same compound, the Activity result in the data set with Mus musculus [2], in the data set on Mus musculus [3], in the data set with Mus musculus [4], in the data set with Mus musculus [8], in the data set on Mus musculus [10] and in the data set on Mus musculus [15] was “Non-toxic” in each case.

`CCCOc1c(C(=O)N/N=C\c2cccs2)sc(C(=O)N/N=C/c2cccs2)c1OCCC`: the outcome with Mus musculus [1], in the data set on Mus musculus [5], in the data set on Mus musculus [6], in the data set on Mus musculus [7], in the data set on Mus musculus [9] and in the data set with Mus musculus [11] was inactive. In addition, the outcome in the data set on Mus musculus [12], with Mus musculus [18], with Mus musculus [14], in the data set with Mus musculus [16] and in the data set on Mus musculus [17] was inactive. Further, the Activity result was “Toxic” in the data set with Mus musculus [2]; “Non-toxic” with Mus musculus [3]; “Non-toxic” in the data set on Mus musculus [4]; “Non-toxic” in the data set on Mus musculus [8]; “Toxic” with Mus musculus [10]; “Toxic” in the data set on Mus musculus [15].

Take `CCCOc1c(C(=O)N/N=C(\C)c2cc3ccccc3oc2=O)sc(C(=O)N/N=C(\C)c2cc3ccccc3oc2=O)c1OCCC`: the outcome with Mus musculus [1], in the data set on Mus musculus [5], in the data set on Mus musculus [6], in the data set on Mus musculus [7], in the data set on Mus musculus [9] and in the data set with Mus musculus [11] was inactive. Besides, the outcome in the data set on Mus musculus [12], with Mus musculus [13], in the data set with Mus musculus [14], in the data set on Mus musculus [16] and in the data set on Mus musculus [17] was inactive. Besides, the Activity entry in the data set on Mus musculus [2] is “Toxic”; with Mus musculus [3], “Non-toxic”; in the data set on Mus musculus [4], “Non-toxic”; with Mus musculus [8], “Non-toxic”; in the data set on Mus musculus [10] it was “Toxic”; with Mus musculus [15], “Toxic”.

Regarding `CCCC/C=N/NC(=O)c1sc(C(=O)N/N=C/CCCC)c(OCCC)c1OCCC`, the result with Mus musculus [1], in the data set with Mus musculus [5], with Mus musculus [6], in the data set on Mus musculus [7], in the data set with Mus musculus [9] and in the data set with Mus musculus [11] was inactive. Also, the result in the data set on Mus musculus [12], with Mus musculus [18], with Mus musculus [14], in the data set on Mus musculus [16] and in the data set with Mus musculus [17] was inactive. Also, the Activity entry was “Toxic” with Mus musculus [2]; “Non-toxic” in the data set with Mus musculus [3]; “Non-toxic” with Mus musculus [4]; “Non-toxic” with Mus musculus [8]; “Toxic” with Mus musculus [10]; “Non-toxic” in the data set with Mus musculus [15].

Turning to `CCCOc1c(C(=O)N/N=C(/c2ccccc2)c2ccncc2)sc(C(=O)N/N=C(\c2ccccc2)c2ccncc2)c1OCCC`, the result with Mus musculus [1], in the data set with Mus musculus [6], in the data set with Mus musculus [7], in the data set on Mus musculus [9], in the data set on Mus musculus [11] and with Mus musculus [12] was inactive. Moreover, the result with Mus musculus [18], with Mus musculus [13], in the data set with Mus musculus [14] and in the data set on Mus musculus [17] was inactive. Besides, the Activity result with Mus musculus [2], with Mus musculus [3], in the data set on Mus musculus [4], with Mus musculus [8], with Mus musculus [10] and in the data set with Mus musculus [15] was “Non-toxic” each time.

Regarding `CCCOc1c(C(=O)NN=C2CCCC2)sc(C(=O)NN=C2CCCC2)c1OCCC`, the outcome with Mus musculus [1], in the data set on Mus musculus [5], in the data set on Mus musculus [6], with Mus musculus [7], with Mus musculus [9] and with Mus musculus [11] was inactive. Moreover, the result in the data set on Mus musculus [12], with Mus musculus [13], with Mus musculus [14], in the data set on Mus musculus [16] and in the data set with Mus musculus [17] was inactive. Further, the Activity result in the data set on Mus musculus [2], in the data set with Mus musculus [3], in the data set on Mus musculus [4], with Mus musculus [8], in the data set on Mus musculus [10] and with Mus musculus [15] was “Non-toxic” throughout.

For the compound `CCCOc1c(C(=O)N/N=C(\C)c2nccs2)sc(C(=O)N/N=C(\C)c2nccs2)c1OCCC`, the outcome in the data set on Mus musculus [1], in the data set on Mus musculus [6], in the data set with Mus musculus [7], in the data set with Mus musculus [9], with Mus musculus [11] and in the data set on Mus musculus [12] was inactive. Besides, the outcome with Mus musculus [18], in the data set with Mus musculus [13], with Mus musculus [14], with Mus musculus [16] and with Mus musculus [17] was inactive. The Activity result in the data set on Mus musculus [2], in the data set on Mus musculus [3], in the data set with Mus musculus [4], with Mus musculus [8], in the data set on Mus musculus [10] and in the data set with Mus musculus [15] was “Non-toxic” throughout.

Take `CCCOc1c(C(=O)N/N=C\c2ccc([N+](=O)[O-])o2)sc(C(=O)N/N=C/c2ccc([N+](=O)[O-])o2)c1OCCC`: the outcome with Mus musculus [1], in the data set on Mus musculus [5], in the data set with Mus musculus [6], in the data set on Mus musculus [7], with Mus musculus [9] and with Mus musculus [11] was inactive. In addition, the result in the data set with Mus musculus [12], with Mus musculus [18], with Mus musculus [14], with Mus musculus [16] and in the data set with Mus musculus [17] was inactive. The Activity entry with Mus musculus [2] is listed as “Toxic”; in the data set with Mus musculus [4] it was “Non-toxic”; with Mus musculus [8], “Toxic”; with Mus musculus [10], “Toxic”; with Mus musculus [15] it was “Toxic”.
